PMC4500736 (Journal of neuroscience methods, 2015)
Where no end group is shown, it is not given here.

Tests used:
[1] = system: normal F344 rats; format: in vivo, rat; conditions: 300 μg intranasal 5 days a week for 3 weeks, p < 0.05
In short: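 Normal F344 rats under light isoflurane (~1.0–3.0% with […]), supine. Striatum and SN harvested as 2 mm sections, frozen −80 °C. DA, DOPAC, HVA by HPLC-EC (ng/g wet tissue); turnover ratios; one-way ANOVA, Bonferroni.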

[2] = system: unilateral 6-OHDA lesioned F344 rats; experiment: d-amphetamine-induced rotation in 6-OHDA-lesioned rats; format: in vivo, rat; conditions: animals taken out to 6 weeks (data not shown), n = 3 DNSP-11, n = 2 vehicle
[3] = system: unilateral 6-OHDA lesioned F344 rats; experiment: DA and DA metabolite levels; format: in vivo, rat; conditions: 5 weeks post 6-OHDA, 300 μg intranasal daily, p < 0.01
[4] = system: unilateral 6-OHDA lesioned F344 rats; experiment: TH+ fiber density in the SNpr of 6-OHDA lesioned rats; format: in vivo, rat; conditions: mean ± SEM
In short: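 Unilateral 3-site striatal 6-OHDA lesion (right hemisphere). Intranasal test compound 300 μg or vehicle daily for 7 days pre-lesion, ~60 min before infusion, then 35 ± 3 days. Midbrain fixed in 4% paraformaldehyde for 24 h, then 15 & 30% sucrose; 30 μm coronal sections. Ipsilateral SNpr TH+ immunoreactive area measured at −5.24, −5.60 and −5.96 mm from bregma. Two-tailed unpaired t-test.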

[5] = dissolved in 0.9% sterile saline; cited from earlier work

Substance: PPEAPAEDRSL-NH2 [DNSP-11, Dopamine neuron stimulating peptide-11]
- increase in DA turnover in the SN compared to vehicle [1]: 34%
- increase in DA turnover in the striatum compared to vehicle [1]: 25%
- reduction in d-amphetamine-induced rotations compared to vehicle [2]: 21%
- reduction in DA turnover in the ipsilateral side to the lesion compared to vehicle [3]: 39%
- Fiber Density for the Lesioned SNpr, Rostral ([4]; n = 6, vehicle 0.20 ± 0.03): 0.26 ± 0.09
- Fiber Density for the Lesioned SNpr, Middle ([4]; n = 6, vehicle 0.22 ± 0.07): 0.41 ± 0.20
- Fiber Density for the Lesioned SNpr, Caudal ([4]; n = 6, vehicle 1.10 ± 0.67): 0.91 ± 0.41
- stability in 0.9% sterile saline [5]: stable
